# Measured values: ChEMBL document CHEMBL3232976, “Investigation of the cytotoxic, genotoxic, and apoptosis-inducing effects of estragole isolated from fennel (Foeniculum vulgare)” (J Nat Prod, 2014)
# Key:
# HepG2 [1] = test: Induction of early apoptosis in human HepG2 cells assessed as decrease mitochondrial membrane potential at 84.55 ug/ml after 4 hrs by JC-1 staining relative to control; assay type: functional; design: scale not given: the % may be the effect or the level left
# Summary of the method: (§1)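 Cells seeded 48 h before a 4 h exposure; 0.5 μM valinomycin for 4 h as depolarizing positive control. Stained with JC-1 plus DAPI (necrotic cells), read by automated fluorescence image cytometry. Depolarization seen as a fall in red/green ratio; gated as % depolarized cells. Three independent experiments, mean ± SEM.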
# HepG2 [2] = test: Induction of early apoptosis in human HepG2 cells assessed as decrease mitochondrial membrane potential at 42.28 ug/ml after 4 hrs by JC-1 staining relative to control; assay type: functional; design: scale not given: the % may be the effect or the level left; summary of the method: as §1
# HepG2 [3] = test: Genotoxicity in human HepG2 cells assessed as DNA strand-breakage at 42.28 ug/ml after 4 hrs by alkaline comet assay; settings: hepg2, 4 h
# HepG2 [4] = test: Induction of late apoptosis in human HepG2 cells assessed as induction of DNA fragmentation at 42.28 ug/ml after 4 hrs by […] relative to control; assay type: functional
# Summary of the method: (§2)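 Cells seeded 48 h before a 4 h exposure; 1 μM staurosporine positive control. Cells permeabilized with ethanol, washed to remove low-molecular-weight DNA, stained with DAPI, and DNA content read by automated image cytometry. Result as % sub-G1 cells below a manually set G1/G0 peak. Three independent experiments, mean ± SEM.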
# HepG2 [5] = test: Cytotoxicity against human HepG2 cells assessed as cell viability at 21.14 ug/ml after 4 hrs by AO/DAPI double staining relative to control; assay type: functional; settings: HepG2, 4 h, read-out: Activity
# Summary of the method: (§3)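 Cells seeded at 5 × 10^5/well, grown 24 h, exposed 4 h to the three highest MTT-tested concentrations. Cell suspension loaded into cassettes coated with acridine orange (all cells) and DAPI (nonviable cells), then counted by automated fluorescence image analysis. Viability as % of total cells; three independent experiments, mean ± SEM.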
# HepG2 [6] = test: Induction of late apoptosis in human HepG2 cells assessed as induction of DNA fragmentation at 21.14 ug/ml after 4 hrs by […] relative to control; assay type: functional; summary of the method: as §2
# HepG2 [7] = test: Cytotoxicity against human HepG2 cells assessed as cell viability at 84.55 ug/ml after 4 hrs by AO/DAPI double staining relative to control; assay type: functional; settings: HepG2, 4 h, read-out: Activity; summary of the method: as §3
# HepG2 [8] = test: Cytotoxicity against human HepG2 cells assessed as cell viability at 42.28 ug/ml after 4 hrs by trypan blue dye exclusion assay relative to control; assay type: functional; settings: HepG2, 4 h, read-out: Activity
# Summary of the method: (§4)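 Cells seeded at 5 × 10^5/well, grown 24 h, then exposed 4 h to the three highest MTT-tested concentrations. Trypan blue exclusion read on an automated cell counter, unstained cells counted as viable. Viability as % of total cells; three independent experiments, mean ± SEM.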
# HepG2 [9] = test: Induction of late apoptosis in human HepG2 cells assessed as induction of DNA fragmentation at 84.55 ug/ml after 4 hrs by […] relative to control; assay type: functional; summary of the method: as §2
# HepG2 [10] = test: Genotoxicity in human HepG2 cells assessed as DNA strand-breakage at 84.55 ug/ml after 4 hrs by alkaline comet assay; settings: hepg2, 4 h
# HepG2 [11] = test: Induction of early apoptosis in human HepG2 cells assessed as decrease mitochondrial membrane potential at 21.14 ug/ml after 4 hrs by JC-1 staining relative to control; assay type: functional; design: scale not given: the % may be the effect or the level left; summary of the method: as §1
# HepG2 [12] = test: Cytotoxicity against human HepG2 cells assessed as cell viability at 21.14 ug/ml after 4 hrs by MTT assay relative to control; assay type: functional; settings: HepG2, 4 h, read-out: Activity
# Summary of the method: (§5)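 HepG2 seeded at 1 × 10^5 cells/well in phenol red-free MEM, grown 24 h, then exposed 4 h to eight concentrations (dissolved in MEM; 2% Triton X100 positive control). MTT 1 mg/mL added for 2 h at 37 °C, formazan dissolved in 2-propanol, A570 minus A650. Viability as % of untreated controls; three independent experiments, mean ± SEM.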
# HepG2 [13] = test: Cytotoxicity against human HepG2 cells assessed as cell viability at 0.67 ug/ml after 4 hrs by MTT assay relative to control; assay type: functional; settings: HepG2, 4 h, read-out: Activity; summary of the method: as §5
# HepG2 [14] = test: Cytotoxicity against human HepG2 cells assessed as cell viability at 84.55 ug/ml after 4 hrs by trypan blue dye exclusion assay relative to control; assay type: functional; settings: HepG2, 4 h, read-out: Activity; summary of the method: as §4
# HepG2 [15] = test: Cytotoxicity against human HepG2 cells assessed as cell viability at 42.28 ug/ml after 4 hrs by MTT assay relative to control; assay type: functional; settings: HepG2, 4 h, read-out: Activity; summary of the method: as §5
# HepG2 [16] = test: Cytotoxicity against human HepG2 cells assessed as cell viability at 42.28 ug/ml after 4 hrs by AO/DAPI double staining relative to control; assay type: functional; settings: HepG2, 4 h, read-out: Activity; summary of the method: as §3
# HepG2 [17] = test: Genotoxicity in human HepG2 cells assessed as DNA strand-breakage at 21.14 ug/ml after 4 hrs by alkaline comet assay; settings: hepg2, 4 h
# HepG2 [18] = test: Cytotoxicity against human HepG2 cells assessed as cell viability at 2.64 ug/ml after 4 hrs by MTT assay relative to control; assay type: functional; settings: HepG2, 4 h, read-out: Activity; summary of the method: as §5
# HepG2 [19] = test: Cytotoxicity against human HepG2 cells assessed as cell viability at 84.55 ug/ml after 4 hrs by MTT assay relative to control; assay type: functional; settings: HepG2, 4 h, read-out: Activity; summary of the method: as §5
# HepG2 [20] = test: Cytotoxicity against human HepG2 cells assessed as cell viability at 21.14 ug/ml after 4 hrs by trypan blue dye exclusion assay relative to control; assay type: functional; settings: HepG2, 4 h, read-out: Activity; summary of the method: as §4
# HepG2 [21] = test: Cytotoxicity against human HepG2 cells assessed as cell viability at 5.28 ug/ml after 4 hrs by MTT assay relative to control; assay type: functional; settings: HepG2, 4 h, read-out: Activity; summary of the method: as §5
# HepG2 [22] = test: Cytotoxicity against human HepG2 cells assessed as cell viability at 10.57 ug/ml after 4 hrs by MTT assay relative to control; assay type: functional; settings: HepG2, 4 h, read-out: Activity; summary of the method: as §5
# HepG2 [23] = test: Cytotoxicity against human HepG2 cells assessed as cell viability at 1.32 ug/ml after 4 hrs by MTT assay relative to control; assay type: functional; settings: HepG2, 4 h, read-out: Activity; summary of the method: as §5
# HepG2 [24] = test: Induction of early apoptosis in human HepG2 cells assessed as decrease mitochondrial membrane potential at 0.5 uM after 4 hrs by JC-1 staining relative to control; assay type: functional; design: scale not given: the % may be the effect or the level left; summary of the method: as §1
# HepG2 [25] = test: Induction of late apoptosis in human HepG2 cells assessed as induction of DNA fragmentation at 1 uM after 4 hrs by […] relative to control; assay type: functional; summary of the method: as §2
structure (smiles),measurement,setting,value
C=CCc1ccc(OC)cc1 [ESTRAGOLE],Activity,HepG2 [1],13.2%
same,Activity,HepG2 [2],12.3%
same,Activity,HepG2 [3],Non-toxic
same,Activity,HepG2 [4],3.7%
same,viability at 21.14 µg/mL,HepG2 [5],90.9%
same,Activity,HepG2 [6],3.4%
same,viability at 84.55 µg/mL,HepG2 [7],90.2%
same,viability at 42.28 µg/mL,HepG2 [8],93.3%
same,Activity,HepG2 [9],4.9%
same,Activity,HepG2 [10],Non-toxic
same,Activity,HepG2 [11],15.9%
same,viability at 21.14 µg/mL,HepG2 [12],110%
same,viability at 0.67 µg/mL,HepG2 [13],106%
same,viability at 84.55 µg/mL,HepG2 [14],85%
same,viability at 42.28 µg/mL,HepG2 [15],108%
same,viability at 42.28 µg/mL,HepG2 [16],91.7%
same,Activity,HepG2 [17],Non-toxic
same,viability at 2.64 µg/mL,HepG2 [18],101%
same,viability at 84.55 µg/mL,HepG2 [19],103%
same,viability at 21.14 µg/mL,HepG2 [20],92.7%
same,viability at 5.28 µg/mL,HepG2 [21],104%
same,viability at 10.57 µg/mL,HepG2 [22],117%
same,viability at 1.32 µg/mL,HepG2 [23],94.8%
CC(C)[C@@H]1NC(=O)[C@H](C)OC(=O)[C@@H](C(C)C)NC(=O)[C@@H](C(C)C)OC(=O)[C@H](C(C)C)NC(=O)[C@H](C)OC(=O)[C@@H](C(C)C)NC(=O)[C@@H](C(C)C)OC(=O)[C@H](C(C)C)NC(=O)[C@H](C)OC(=O)[C@@H](C(C)C)NC(=O)[C@@H](C(C)C)OC1=O [VALINOMYCIN],Activity,HepG2 [24],40.3%
CN[C@@H]1C[C@H]2O[C@@](C)([C@@H]1OC)n1c3ccccc3c3c4c(c5c6ccccc6n2c5c31)C(=O)NC4 [STAUROSPORINE],Activity,HepG2 [25],21.1%
